Screens: PubChem, several laboratories
In the library only some 8.7% were active in any assay of this set; here they are far more common.
PostGolgi yeast: growth inhibition of a yeast mutant, post-Golgi transport screen; post-Golgi transport phenotypic cell assay; inhibition, % at 10 µM; hit rate 0.9% among 98,000;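 further: yeast cells grown in 1536-well plates; yeast grown about 18 h at 30C before absorbance read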
PTK2B oligo ant: antagonists of human Pyk2 oligomerization; Q14289; Q293 cells, Pyk2 FERM NanoBiT luminescence; active compounds read low; z-score (the deposit names both 25 µM and 10 µM); hit rate 0.83% among 99,000; AID 1347419;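 active means Z-score of -3 or lower, scaled per plate to the spread of control and sample wells; inactive means z-score above -3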;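 further: negative z-score means lost luminescence so less FERM oligomerization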
Target sequence (Q14289 whole entry, looked up): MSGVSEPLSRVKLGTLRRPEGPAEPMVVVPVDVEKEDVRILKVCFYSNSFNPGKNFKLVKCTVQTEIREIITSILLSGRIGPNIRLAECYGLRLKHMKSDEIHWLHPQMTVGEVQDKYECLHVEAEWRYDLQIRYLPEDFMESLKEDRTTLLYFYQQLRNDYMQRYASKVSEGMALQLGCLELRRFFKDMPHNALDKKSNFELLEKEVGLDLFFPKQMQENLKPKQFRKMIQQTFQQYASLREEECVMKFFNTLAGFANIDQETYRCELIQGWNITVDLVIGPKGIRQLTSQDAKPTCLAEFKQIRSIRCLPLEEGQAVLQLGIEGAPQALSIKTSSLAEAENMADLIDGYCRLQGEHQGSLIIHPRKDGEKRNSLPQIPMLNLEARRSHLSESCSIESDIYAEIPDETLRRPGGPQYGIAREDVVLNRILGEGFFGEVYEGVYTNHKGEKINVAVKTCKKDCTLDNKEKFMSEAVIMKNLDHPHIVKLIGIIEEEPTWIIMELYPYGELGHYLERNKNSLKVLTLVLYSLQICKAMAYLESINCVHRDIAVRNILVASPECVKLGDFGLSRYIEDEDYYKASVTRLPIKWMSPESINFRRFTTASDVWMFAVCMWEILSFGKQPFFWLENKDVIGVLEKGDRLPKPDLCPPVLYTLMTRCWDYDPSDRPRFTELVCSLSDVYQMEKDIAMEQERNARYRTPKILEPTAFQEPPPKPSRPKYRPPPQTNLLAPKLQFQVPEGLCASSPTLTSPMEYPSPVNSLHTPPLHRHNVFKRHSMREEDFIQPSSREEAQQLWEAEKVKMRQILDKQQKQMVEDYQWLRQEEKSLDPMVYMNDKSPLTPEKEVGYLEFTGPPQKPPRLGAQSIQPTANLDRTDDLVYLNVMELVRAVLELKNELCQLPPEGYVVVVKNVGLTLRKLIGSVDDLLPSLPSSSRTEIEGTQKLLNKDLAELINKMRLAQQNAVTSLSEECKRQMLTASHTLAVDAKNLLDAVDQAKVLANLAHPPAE
Ecoli WT expand: blocks growth of wild type E. coli BW25113; AID 710; growth inhibition, % at 100 µM; OD600 absorbance; hit rate 0.15% among 98,000;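 active means growth inhibition above about 50% at one test dose, limit read from the data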;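 further: growth measured after 20 h incubation at 37 °C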
Ecoli tolC: blocks growth of E. coli BW25113 tolC mutant; OD615; growth inhibition, % at 10 µM (by protocol); hit rate 2.2% among 65,000;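 active means growth inhibition at or above a cutoff equal to the mean over every tested compound plus 3 SD, cut at about 60% in these data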;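 further: growth measured after 20 h incubation at 37 °C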
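Test system: E. coli BW25113 ΔtolC::kan bacteria | Medium: Kanamycin-containing LB broth (50 µg/mL) | Dosing: One dose of 10 µM final | Times: 20 h incubation with compound, 37 °C | Detection: Optical density read at 615 nm | Read-out basis: Percent growth inhibition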
PostGolgi ctrl: growth of the yeast control strain, post-Golgi counter-screen; inhibition, % at 10 µM; AID 738; hit rate 5% among 98,000; efflux-deficient yeast background strain, growth absorbance A615, 16 h
Cav3 T inh: inhibitors of human Cav3.2 T-type calcium channel. hit rate 4% among 100,000. Cav3.2-expressing cells, Fluo-4 calcium fluorescence FDSS; active compounds read low. AID 449739. B-score at 10 µM;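 active means single-dose well whose peak fluorescence ratio is a statistical outlier from its plate by either plate-standardised score or position-corrected B-score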
* hit, by the source's call. Unless noted, no stated cut-off is given here; in the data, active means inhibition above about 30%; inactive means the rest.

`CCCn1c(=O)c2ccccc2n2c(SCC(=O)c3ccc(F)cc3)nnc12` gave Ecoli tolC -5.
Screening CCN(CC)S(=O)(=O)c1ccc2c(c1)nc(SCC(=O)NC1CC1)n2-c1ccccc1OC returned PostGolgi yeast 4, PTK2B oligo ant -3.3*, Ecoli WT expand -10, Ecoli tolC 39, PostGolgi ctrl 1 and Cav3 T inh -3.4.
`Cc1noc(C)c1CSc1nc2sc(C)c(C)c2c(=O)n1-c1ccccc1` gave PostGolgi yeast -10, PTK2B oligo ant -0.66, Ecoli WT expand -14, Ecoli tolC 16, PostGolgi ctrl 4 and Cav3 T inh -1.2.
`CCCCNCCCOc1cccc(Cl)c1Cl` gave PostGolgi yeast -1, PTK2B oligo ant 0.33, Ecoli WT expand 20, PostGolgi ctrl 4 and Cav3 T inh -0.24.
`CCOC(=O)c1c(-c2ccc(C)cc2)csc1NC(=S)NC(=O)c1ccccc1` gave PostGolgi yeast 10, PTK2B oligo ant -0.83, Ecoli WT expand -14, PostGolgi ctrl 5 and Cav3 T inh -0.72.
For CCC1Oc2ccc(C)cc2N(CC(=O)NCCN2CCCCCC2)C1=O (stereo not drawn) the results were PostGolgi yeast 0, PTK2B oligo ant 0.52, Ecoli WT expand 10, Ecoli tolC -6, PostGolgi ctrl 1 and Cav3 T inh 1.1.
For Cc1ccc(N2C(=O)/C(=C\c3ccco3)SC2=S)cc1 the results were PostGolgi yeast -6, PTK2B oligo ant 0.73, Ecoli WT expand -8, PostGolgi ctrl 32* and Cav3 T inh -0.24.
For O=c1oc2cc(Cl)ccc2n1CSc1nc2ccccc2s1 the results were PostGolgi yeast 8, PTK2B oligo ant -0.49, Ecoli WT expand -20, PostGolgi ctrl 32* and Cav3 T inh -3.8.
For c1cncc(-c2nnc3sc(C4CCCCC4)nn23)c1 the results were PostGolgi yeast 11, PTK2B oligo ant 0.89, Ecoli WT expand 3, Ecoli tolC 10, PostGolgi ctrl 0 and Cav3 T inh 3.2*.
O=C(NCCSCc1ccc(Cl)cc1Cl)c1ccc(CN2CCOCC2)cc1 was read as PostGolgi yeast 76*, PTK2B oligo ant 0.04, Ecoli WT expand 14, PostGolgi ctrl 31* and Cav3 T inh -4.3*.
CCOc1ccc(S(=O)(=O)N/N=C2/CC(c3ccccc3)Oc3ccccc32)cc1 (stereo not drawn) was read as PostGolgi yeast 23, PTK2B oligo ant -0.33, Ecoli WT expand 1, PostGolgi ctrl 7 and Cav3 T inh -7.1*.
Screening O=C(Nc1ncc(Br)s1)C(Cc1ccccc1)n1cccc1 (stereo not drawn) returned PostGolgi yeast 87*, Ecoli WT expand 12, Ecoli tolC 96*, PostGolgi ctrl 89* and Cav3 T inh -4.5*.
For CCOC(=O)/C(=C/c1c2ccccc2cc2ccccc12)NC(=O)c1ccccc1 the results were PostGolgi yeast 14, PTK2B oligo ant -0.51, Ecoli WT expand -2, PostGolgi ctrl 25 and Cav3 T inh -0.45.
Screening Cc1ccccc1OCCCCn1cnc2ccccc21 returned PostGolgi yeast 5, PTK2B oligo ant -0.43, Ecoli WT expand 12, PostGolgi ctrl 36* and Cav3 T inh -2.5.
Screening O=C(COc1ncnc2ccccc12)NCCCN1CCCC1=O returned PostGolgi yeast 3, PTK2B oligo ant 0.05, Ecoli WT expand 0, Ecoli tolC -7, PostGolgi ctrl 10 and Cav3 T inh 0.82.
`O=C(Nc1cccc(F)c1)C1CC(=O)N(c2ccc(Br)cc2)C1` (stereo not drawn) gave PostGolgi yeast -2, PTK2B oligo ant 0.68, Ecoli WT expand 8, Ecoli tolC 17, PostGolgi ctrl 14 and Cav3 T inh -5.4*.
O=C1CCCC2=C1C(c1cccs1)Nc1ccc3ncccc3c12 (stereo not drawn) was read as PostGolgi yeast 0, PTK2B oligo ant -0.25, Ecoli WT expand -8, PostGolgi ctrl 6 and Cav3 T inh 1.5.
Screening O=C(CSCc1cccc(Br)c1)N/N=C/c1ccc2c(c1)OCO2 returned PostGolgi yeast 5, PTK2B oligo ant 0.62, Ecoli WT expand -1, PostGolgi ctrl 12 and Cav3 T inh -5.4*.
Screening O=C(NCc1ccco1)c1ccccc1NS(=O)(=O)c1ccc(Cl)s1 returned PostGolgi yeast -6, PTK2B oligo ant -0.97, Ecoli WT expand 6, PostGolgi ctrl 16 and Cav3 T inh -7.4*.
For Cc1occc1C(=O)n1cnc2ccccc21 the results were PostGolgi yeast 20, Ecoli WT expand 10, Ecoli tolC -4, PostGolgi ctrl -1 and Cav3 T inh -0.052.
For Cc1sc2nc(CN(Cc3cccs3)C(=O)NC3CCCCC3)[nH]c(=O)c2c1C the results were PostGolgi yeast -5, PTK2B oligo ant -1.3, Ecoli WT expand -15, Ecoli tolC 89*, PostGolgi ctrl 43* and Cav3 T inh -4.7.
Screening COC(=O)c1cc(OC)c(OC)cc1NC(=O)Cn1nnc(-c2ccccc2Cl)n1 returned PostGolgi yeast -6, PTK2B oligo ant 0.28, Ecoli WT expand -1, Ecoli tolC -1, PostGolgi ctrl 22 and Cav3 T inh -0.56.
COc1cccc(NC(=O)c2nnn(CCc3ccccc3)c2N)c1 was read as PostGolgi yeast -6, Ecoli WT expand 6, Ecoli tolC 12, PostGolgi ctrl 7 and Cav3 T inh -2.6*.
For CC1CCCCC1NC(=O)c1ccc(N2CCCC2=O)cc1 (stereo not drawn) the results were PostGolgi yeast -17, PTK2B oligo ant 0.41, Ecoli WT expand 2, Ecoli tolC -6, PostGolgi ctrl 33* and Cav3 T inh -5.1*.
Screening Cc1cc(C)n2nc(C(=O)NCc3ccccc3)nc2n1 returned PostGolgi yeast -4, PTK2B oligo ant 0.31, Ecoli WT expand 6, PostGolgi ctrl -3 and Cav3 T inh 0.0087.
Screening C/C(CC1CC2=C(CC1(C)C)C(C)(C)CCC2)=N\NC(N)=S (stereo not drawn) returned PostGolgi yeast 104*, PTK2B oligo ant -0.21, Ecoli WT expand -1, PostGolgi ctrl 80* and Cav3 T inh -3.1.
O=C1OC(c2ccc3c(c2)OCO3)N(C(=O)c2ccc(Cl)c(Cl)c2)c2ccccc21 (stereo not drawn) was read as PostGolgi yeast -3, PTK2B oligo ant -3.2*, Ecoli WT expand -19, PostGolgi ctrl 30* and Cav3 T inh -3.1.
For Cc1cc2ccccc2n2c(SCC(=O)N3CCc4ccccc4C3)nnc12 the results were PTK2B oligo ant 0.88 and Cav3 T inh 0.12.
Screening CC(=O)OC1c2ccccc2C(=O)N1Cc1ccccc1Cl (stereo not drawn) returned PostGolgi yeast 4, Ecoli WT expand 8, Ecoli tolC 8, PostGolgi ctrl 10 and Cav3 T inh 0.07.
